Experimental findings from ChEMBL document CHEMBL4334464, “From Phenylthiazoles to Phenylpyrazoles: Broadening the Antibacterial Spectrum toward Carbapenem-Resistant Bacteria” (J Med Chem, 2019) are described below.

In one data set the test system is Salmonella enteritidis. Kind of data set: Antibacterial activity against Salmonella enteritidis ATCC 14028 infected in mouse J774 cells assessed as reduction in intracellular bacterial cells at 2 times MIC incubated for 24 hrs followed by re-plating on TSA plate and measured after 18 to 22 hrs relative to control. Set-up: scale not given: the % may be the effect or the level left. The data set is classed as functional, Salmonella enterica subsp. enterica serovar Enteritidis. The method in brief: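 J774 murine macrophages infected with Salmonella enteritidis ATCC 14028, then treated at 2×MIC for 24 h, in triplicate. Read-out is the percent reduction in intracellular colony forming units versus the untreated control.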

In data set [1] the test system is Staphylococcus aureus. Put plainly: Antibacterial activity against methicillin-resistant Staphylococcus aureus NRS123-USA400 clinical isolates assessed as ratio of MIC after and before 10 serial passages by broth microdilution assay. Format: functional. The procedure, abridged:
(§1)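 MRSA USA400 was serially passaged over a 14-day period in the presence of each compound or control antibiotic. MIC was determined by broth microdilution after each passage. A four-fold rise in MIC was taken as a sign of resistance.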
For orientation: Broth dilution looks for growth in wells or tubes with falling amounts of substance.

Data set [2] has as its system Staphylococcus aureus. Kind of data set: Antibacterial activity against methicillin-resistant Staphylococcus aureus NRS123-USA400 infected in mouse J774 cells assessed as reduction in intracellular bacterial cells at 2 times MIC incubated for 24 hrs followed by re-plating on TSA plate and measured after 18 to 22 hrs relative to control. Format: functional. Set-up: scale not given: the % may be the effect or the level left. The procedure, abridged:
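J774 murine macrophages were infected with MRSA USA400 and then treated at 2×MIC for 24 h, in triplicate. The read-out was percent reduction in intracellular colony-forming units versus untreated infected cells.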

Data set [3] concerns Staphylococcus aureus. Kind of data set: Antibacterial activity against methicillin-resistant Staphylococcus aureus NRS123-USA400 clinical isolates over 14 serial passages by broth microdilution assay. The data set is classed as functional, organism-based. The method in brief: as §1
Data set [4] is described as follows: Stability in human liver microsomes assessed as compound remaining measured immediately in presence of NADPH by LC/MS/MS analysis. The data set is classed as ADME, Microsome. Particulars: read-out: Stability. The procedure, abridged:
(§2)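 Two independent runs (1st and 2nd) were done at each time point, and the mean percent remaining is reported. Incubations were run both with and without NADPH. Half-life and intrinsic clearance (Clint) were derived from the time-course data.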

Data set [5] in a line: Stability in human liver microsomes assessed as compound remaining incubated for 15 mins in presence of NADPH by LC/MS/MS analysis. Format: ADME, Microsome. Particulars: read-out: Stability. The procedure, abridged: as §2
(In general: Liver microsomes are vesicles of endoplasmic reticulum, rich in cytochrome P450 enzymes.)

Data set [6] in a line: Stability in human liver microsomes assessed as compound remaining incubated for 30 mins in presence of NADPH by LC/MS/MS analysis. Particulars: read-out: Stability. The data set is classed as ADME, Microsome. The procedure, abridged:
as §2

A short description of data set [7]: Stability in human liver microsomes assessed as compound remaining incubated for 45 mins in presence of NADPH by LC/MS/MS analysis. The data set is classed as ADME, Microsome. The following applies: read-out: Stability. The method in brief:
as §2

Data set [8] can be described thus: Stability in human liver microsomes assessed as compound remaining incubated for 60 mins in presence of NADPH by LC/MS/MS analysis. The data set is classed as ADME, Microsome. Particulars: read-out: Stability. The procedure, abridged: as §2
Data set [9] can be described thus: Stability in human liver microsomes assessed as compound remaining measured immediately in absence of NADPH by LC/MS/MS analysis. Format: ADME, Microsome. The following applies: read-out: Stability. The procedure, abridged:
as §2

Data set [10] in a line: Stability in human liver microsomes assessed as compound remaining incubated for 30 mins in absence of NADPH by LC/MS/MS analysis. Particulars: read-out: Stability. Format: ADME, Microsome. The method in brief: as §2
Data set [11] in a line: Half life in human liver microsomes in absence of NADPH by LC/MS/MS analysis. Format: ADME, Microsome.
Data set [12] in a line: Intrinsic clearance in human liver microsomes in presence of NADPH by LC/MS/MS analysis. Particulars: read-out: CLH. The data set is classed as ADME, Microsome.
Data set [13] in a line: Intrinsic clearance in human liver microsomes in absence of NADPH by LC/MS/MS analysis. The data set is classed as ADME, Microsome. The following applies: read-out: CLH.
A short description of data set [14]: Apparent permeability across apical to basolateral side in human Caco2 cells after 2 hrs by LC/MS/MS analysis. Particulars: Caco-2. The data set is classed as ADME, cell-based.
A short description of data set [15]: Half life in Sprague-Dawley rat at 5 mg/kg, iv administered as bolus dose measured over 12 hrs by LC-MS/MS analysis. The data set is classed as ADME, organism-based. The following applies: in vivo.
Data set [16] in a line: Clearance in Sprague-Dawley rat at 5 mg/kg, iv administered as bolus dose measured over 12 hrs by LC-MS/MS analysis. Format: ADME, organism-based. The following applies: in vivo.
The test system of data set [17] is Staphylococcus aureus. Kind of data set: Potency index, ratio of compound effect to vancomycin effect for antibiofilm activity against methicillin-resistant Staphylococcus aureus NRS384-USA300 clinical isolates at 0.5 times MIC. Format: functional.
For data set [18], the system named is Staphylococcus aureus. Put plainly: Antibacterial activity against methicillin-resistant Staphylococcus aureus NRS123-USA400 clinical isolates assessed as ratio of MIC after and before 8 serial passages by broth microdilution assay. Format: functional. The procedure, abridged:
as §1

Data set [19] relates to Staphylococcus aureus. Put plainly: Antibacterial activity against methicillin-resistant Staphylococcus aureus NRS123-USA400 clinical isolates assessed as ratio of MIC after and before 14 serial passages by broth microdilution assay. The data set is classed as functional. The procedure, abridged: as §1

Active and inactive are the calls of the source. A value given as a limit tells only on which side of the number the result lay.

Turning to `C/C(=N\NC(=N)N)c1cnn(-c2ccc(C#Cc3ccccc3)cc2)c1C`, the Activity with Salmonella enteritidis is listed as 70%. Besides, the Ratio in the data set with Staphylococcus aureus [1] is 1.

`C/C(=N\NC(=N)N)c1cnn(-c2ccc(C#CC3CCCC3)cc2)c1C`: the values for the Activity in the data set on Staphylococcus aureus [2] and in the data set with Salmonella enteritidis were 90% and 98%, respectively. The result with Staphylococcus aureus [3] was Active. In addition, the remaining at 0 min in data set [4] and in [9] was 100% each time. The remaining at 0.25 h in data set [5] came out at 93%. In addition, the remaining at 0.5 h in [6] was 92%; in data set [10], 99%. For the same compound, in data set [7], the remaining at 0.75 h worked out at 81%. Further, the remaining at 1 h in data set [8] came to 82%. Moreover, the half-life was 8.42 h in data set [11] and 10.5 h in data set [15]. For the same compound, the microsomal CLint in data set [12] was 35.8 µL/min/mg; in data set [13], less than 116 µL/min/mg. Further, in data set [14], the Papp A→B at 2 h stood at 0.01 ×10⁻⁶ cm/s. In addition, in data set [16], the clearance is 16.7 mL/min. The Ratio in the data set with Staphylococcus aureus [17] is recorded as 2.

For the compound `C/C(=N\NC1=NCCN1)c1cnn(-c2ccc(C#CC3CCCC3)cc2)c1C`, in the data set on Staphylococcus aureus [2], the Activity is recorded as 98.4%. Further, the results for the Ratio in the data set on Staphylococcus aureus [18] and in the data set on Staphylococcus aureus [19] were 1 and 2, respectively. Further, the remaining at 0 min in data set [4] and in [9] was 100% in each case. Also, the remaining at 0.25 h in data set [5] worked out at 99%. In addition, the remaining at 0.5 h is 92% in data set [6] and 97% in data set [10]. Moreover, in data set [7], the remaining at 0.75 h amounted to 79%. Moreover, in data set [8], the remaining at 1 h was determined as 79%. In [11], the half-life worked out at 20.3 h. For the same compound, the microsomal CLint in data set [12] is 42.3 µL/min/mg; in data set [13], less than 116 µL/min/mg. The apparent permeability from apical to basolateral (Papp A→B) at 2 h in data set [14] is 0.1 ×10⁻⁶ cm/s.

The half-life is the time needed for the level to fall by half in the phase considered. As a reminder, the Papp A→B is the apparent permeability from the apical to the basolateral side of a cell layer. For orientation: clearance means the rate of elimination divided by the concentration.
